Test: Treatment-emergent adverse events, tolerability
Assay type: in vivo, healthy men
In short: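 Healthy men received single oral tablet doses (part 1: 1–225 mg; part 2: 10, 50 mg) or placebo under double-blind randomisation. Treatment-emergent adverse events were recorded along with clinical laboratory tests, ECG, oral temperature, vital signs and physical examinations, through follow-up.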

## CC(C)(O)c1ccccc1-c1ccc2[nH]c(/C=C/c3ccc(C(F)(F)F)cc3)nc2c1 [JNJ-39439335, trans-2-(2-{2-[2-(4-Trifluoromethyl-phenyl)-vinyl]-1H-benzimidazol-5-yl}-phenyl)-propan-2-ol]
In vivo
  Doses at which thermohypoesthesia occurred: ≥ 10 mg
Of 79 participants receiving JNJ-39439335
  Participants with minor or first-degree burns on the hand or the mouth: 7 participants
Part 1, 1 mg (N = 6)
  TEAE Agusia: 0 n (%)
  TEAE Back pain: 0 n (%)
  TEAE Burning sensation: 0 n (%)
  TEAE Chills: 0 n (%)
  TEAE Dizziness: 0 n (%)
  TEAE Dizziness postural: 1 (17) n (%)
  TEAE Dysgeusia: 0 n (%)
  TEAE Fatigue: 1 (17) n (%)
  TEAE Feeling cold: 0 n (%)
  TEAE Feeling hot: 0 n (%)
  TEAE Headache: 0 n (%)
  TEAE Hematoma: 0 n (%)
  TEAE Hyperhidrosis: 0 n (%)
  TEAE Hypoesthesia: 0 n (%)
  TEAE Hypogeusia: 0 n (%)
  TEAE Nausea: 0 n (%)
  TEAE Paresthesia: 0 n (%)
  TEAE Pruritus: 0 n (%)
  TEAE Pyrexia: 0 n (%)
  TEAE Rhinitis: 0 n (%)
  TEAE Thermal burn: 0 n (%)
  TEAE Thermohypoesthesia: 0 n (%)
  Total no. participants with AEs: 2 (33) n (%)
Part 1, 2 mg (N = 6)
  TEAE Agusia: 0 n (%)
  TEAE Back pain: 0 n (%)
  TEAE Burning sensation: 0 n (%)
  TEAE Chills: 0 n (%)
  TEAE Dizziness: 0 n (%)
  TEAE Dizziness postural: 0 n (%)
  TEAE Dysgeusia: 0 n (%)
  TEAE Fatigue: 0 n (%)
  TEAE Feeling cold: 0 n (%)
  TEAE Feeling hot: 0 n (%)
  TEAE Headache: 1 (17) n (%)
  TEAE Hematoma: 1 (17) n (%)
  TEAE Hyperhidrosis: 0 n (%)
  TEAE Hypoesthesia: 1 (17) n (%)
  TEAE Hypogeusia: 0 n (%)
  TEAE Nausea: 0 n (%)
  TEAE Paresthesia: 0 n (%)
  TEAE Pruritus: 0 n (%)
  TEAE Pyrexia: 0 n (%)
  TEAE Rhinitis: 0 n (%)
  TEAE Thermal burn: 0 n (%)
  TEAE Thermohypoesthesia: 0 n (%)
  Total no. participants with AEs: 3 (50) n (%)
Part 1, 5 mg (N = 6)
  TEAE Agusia: 0 n (%)
  TEAE Back pain: 0 n (%)
  TEAE Burning sensation: 0 n (%)
  TEAE Chills: 0 n (%)
  TEAE Dizziness: 0 n (%)
  TEAE Dizziness postural: 0 n (%)
  TEAE Dysgeusia: 0 n (%)
  TEAE Fatigue: 0 n (%)
  TEAE Feeling cold: 1 (17) n (%)
  TEAE Feeling hot: 1 (17) n (%)
  TEAE Headache: 0 n (%)
  TEAE Hematoma: 0 n (%)
  TEAE Hyperhidrosis: 0 n (%)
  TEAE Hypoesthesia: 0 n (%)
  TEAE Hypogeusia: 0 n (%)
  TEAE Nausea: 0 n (%)
  TEAE Paresthesia: 0 n (%)
  TEAE Pruritus: 0 n (%)
  TEAE Pyrexia: 4 (67) n (%)
  TEAE Rhinitis: 0 n (%)
  TEAE Thermal burn: 0 n (%)
  TEAE Thermohypoesthesia: 0 n (%)
  Total no. participants with AEs: 4 (67) n (%)
Part 1, 10 mg (N = 6)
  TEAE Agusia: 0 n (%)
  TEAE Back pain: 0 n (%)
  TEAE Burning sensation: 0 n (%)
  TEAE Chills: 0 n (%)
  TEAE Dizziness: 1 (17) n (%)
  TEAE Dizziness postural: 2 (33) n (%)
  TEAE Dysgeusia: 0 n (%)
  TEAE Fatigue: 0 n (%)
  TEAE Feeling cold: 0 n (%)
  TEAE Feeling hot: 0 n (%)
  TEAE Headache: 1 (17) n (%)
  TEAE Hematoma: 0 n (%)
  TEAE Hyperhidrosis: 1 (17) n (%)
  TEAE Hypoesthesia: 0 n (%)
  TEAE Hypogeusia: 0 n (%)
  TEAE Nausea: 1 (17) n (%)
  TEAE Orthostatic hypotension: 2 (33) n (%)
  TEAE Paresthesia: 1 (17) n (%)
  TEAE Pruritus: 1 (17) n (%)
  TEAE Pyrexia: 5 (83) n (%)
  TEAE Rhinitis: 2 (33) n (%)
  TEAE Thermal burn: 0 n (%)
  TEAE Thermohypoesthesia: 3 (50) n (%)
  Total no. participants with AEs: 6 (100) n (%)
Part 1, 15 mg (N = 6)
  TEAE Agusia: 0 n (%)
  TEAE Back pain: 0 n (%)
  TEAE Burning sensation: 0 n (%)
  TEAE Chills: 0 n (%)
  TEAE Dizziness: 1 (17) n (%)
  TEAE Dizziness postural: 1 (17) n (%)
  TEAE Dysgeusia: 1 (17) n (%)
  TEAE Fatigue: 0 n (%)
  TEAE Feeling cold: 4 (67) n (%)
  TEAE Feeling hot: 5 (83) n (%)
  TEAE Headache: 0 n (%)
  TEAE Hematoma: 0 n (%)
  TEAE Hyperhidrosis: 3 (50) n (%)
  TEAE Hypoesthesia: 0 n (%)
  TEAE Hypogeusia: 2 (33) n (%)
  TEAE Nausea: 0 n (%)
  TEAE Paresthesia: 2 (33) n (%)
  TEAE Pruritus: 1 (17) n (%)
  TEAE Pyrexia: 4 (67) n (%)
  TEAE Rhinitis: 0 n (%)
  TEAE Thermal burn: 0 n (%)
  TEAE Thermohypoesthesia: 5 (83) n (%)
  Total no. participants with AEs: 6 (100) n (%)
Part 1, 15 mg R (N = 6)
  TEAE Agusia: 0 n (%)
  TEAE Back pain: 0 n (%)
  TEAE Burning sensation: 0 n (%)
  TEAE Chills: 0 n (%)
  TEAE Dizziness: 0 n (%)
  TEAE Dizziness postural: 0 n (%)
  TEAE Dysgeusia: 0 n (%)
  TEAE Fatigue: 0 n (%)
  TEAE Feeling cold: 3 (50) n (%)
  TEAE Feeling hot: 3 (50) n (%)
  TEAE Headache: 0 n (%)
  TEAE Hematoma: 0 n (%)
  TEAE Hyperhidrosis: 0 n (%)
  TEAE Hypoesthesia: 1 (17) n (%)
  TEAE Hypogeusia: 0 n (%)
  TEAE Nausea: 0 n (%)
  TEAE Paresthesia: 2 (33) n (%)
  TEAE Pruritus: 0 n (%)
  TEAE Pyrexia: 2 (33) n (%)
  TEAE Rhinitis: 0 n (%)
  TEAE Thermal burn: 0 n (%)
  TEAE Thermohypoesthesia: 2 (33) n (%)
  Total no. participants with AEs: 6 (100) n (%)
Part 1, 30 mg (N = 5)
  TEAE Agusia: 0 n (%)
  TEAE Back pain: 2 (40) n (%)

Reference: article PMC5741288 (Pain Reports, 2016)
